CHOP inh – inhibitors of CHOP promoter induction, primary screen, cell-based, unfolded protein response, luciferase reporter; 3.8% of 220,000 active; inhibition, % at 10 µM; CHO-K1 CHOP-promoter luciferase, tunicamycin-induced, 15-18 h; AID 2732, 2010;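 active = compounds that reduced the stress-induced luciferase reporter signal by more than about 70% of percent inhibition, limit read from the data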;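 note: 0% = tunicamycin plus vehicle and 100% = wells without tunicamycin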
Beta2AR agonist – beta2AR agonists driving receptor internalization, primary screen, cell-based, FAP fluorogen, flow cytometry; Am2.2-beta2AR cells; response, % (no concentration beside the values); 0.43% of 340,000 active; AID 504454, 2011;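 active = response above a set limit, near 3 SD of response in nonfluorescent compounds, cut at about 42% in these data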
VLA-4 inh – inhibition in human VLA-4 binding assay, primary screen, VLA-4 allosteric modulator project, MLPCN library, flow cytometry, VLA-4 expressing cells. Integrin alpha-4 (Homo sapiens), P13612. ligand binding flow cytometry. inhibition, % (about 7 µM as worked out from the volumes in the protocol). 0.2% of 330,000 active. AID 2557, 2010; in the data active = inhibition above about 50%
Target sequence (P13612 whole entry, looked up): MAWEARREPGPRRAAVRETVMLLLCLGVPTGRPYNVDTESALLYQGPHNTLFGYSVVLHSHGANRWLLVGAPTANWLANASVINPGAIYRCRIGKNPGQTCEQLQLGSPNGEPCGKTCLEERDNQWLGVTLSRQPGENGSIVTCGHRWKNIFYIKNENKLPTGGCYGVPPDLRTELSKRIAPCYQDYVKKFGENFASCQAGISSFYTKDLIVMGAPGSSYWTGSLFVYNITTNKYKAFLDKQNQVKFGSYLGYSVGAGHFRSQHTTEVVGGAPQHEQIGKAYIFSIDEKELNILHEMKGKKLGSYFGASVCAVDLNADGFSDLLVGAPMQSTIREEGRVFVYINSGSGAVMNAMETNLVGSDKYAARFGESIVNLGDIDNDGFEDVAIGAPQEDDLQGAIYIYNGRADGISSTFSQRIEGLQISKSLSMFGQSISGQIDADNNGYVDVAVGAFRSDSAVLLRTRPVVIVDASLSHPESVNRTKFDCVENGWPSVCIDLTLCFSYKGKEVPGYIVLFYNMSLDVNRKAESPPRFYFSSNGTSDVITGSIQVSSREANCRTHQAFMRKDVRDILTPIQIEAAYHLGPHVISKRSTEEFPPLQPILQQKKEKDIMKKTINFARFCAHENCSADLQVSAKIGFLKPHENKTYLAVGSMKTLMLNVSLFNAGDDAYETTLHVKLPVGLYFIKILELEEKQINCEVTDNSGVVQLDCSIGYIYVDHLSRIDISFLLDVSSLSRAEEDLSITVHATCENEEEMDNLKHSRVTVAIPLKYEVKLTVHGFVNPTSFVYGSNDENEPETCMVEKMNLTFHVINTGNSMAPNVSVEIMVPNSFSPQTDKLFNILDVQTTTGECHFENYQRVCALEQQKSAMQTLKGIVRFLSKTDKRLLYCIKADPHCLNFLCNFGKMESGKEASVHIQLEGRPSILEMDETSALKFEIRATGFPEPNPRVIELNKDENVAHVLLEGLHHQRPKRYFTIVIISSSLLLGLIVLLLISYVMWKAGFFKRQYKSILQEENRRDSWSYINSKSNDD
XBP1 UPR activ – activators of adaptive XBP1 UPR arm, primary screen, cell-based, CHO-XBP1 luciferase reporter, luminescence, uHTS | IRE1-XBP1 UPR activation; percent of tunicamycin response, DMSO as zero | activation, % at 20 µM | 0.33% of 330,000 active;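 active = versus positive control, 20 µM dose yields 30% or more activation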;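 note: 100% = tunicamycin at 10 µg/mL and 0% = DMSO only wells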
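Material – CHO cell line with stable XBP1 luciferase reporter · Buffer or medium – F12 plus 10% FBS · Compound – single point, 20 µM final compound, 1% DMSO · Schedule – 16-18 h cell attachment at 37 °C, then 6 h compound exposure · Signal – Steady-Glo luminescence read · Benchmarks – high control tunicamycin 10 µg/mL final, low control DMSO vehicle only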
UPR CHOP act – activators of apoptotic CHOP UPR arm, primary screen, cell-based, CHO-CHOP luciferase reporter, luminescence, uHTS. activation, % at 10 µM. UPR activation; percent of tunicamycin response over DMSO baseline. AID 449763, 2010. 0.34% of 330,000 active;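 active = at 10 µM dose, activation of 40% or more, normalized to positive control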;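 note: 100% = tunicamycin at 10 µg/mL and 0% = DMSO alone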
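Dosing – one dose, 10 µM in 0.5% DMSO · System – CHO-CHOP cells, stable luciferase reporter of PERK-eIF2a-CHOP signalling · Input – 500 cells/well · Control set – tunicamycin 10 µg/mL final as positive, DMSO-only wells as negative · Timing – 6 h compound treatment, 37 °C · Measure – % activation vs tunicamycin · Technique – luminescence read with Steady-Glo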
VLA-4 allo CP – retest of VLA-4 allosteric modulators, confirmation, cell-based, cherry-picked plates, U937, HUTS-21 LIBS antibody | 2% of 1,300 active | shares compounds with VLA-4 inh | inhibition, % at 6.7 µM | U937 cells, HUTS-21 LIBS mAb binding, flow cytometry; LDV ligand present at threefold Kd; in the data active = inhibition above about 40%;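 note: 0% = ligand without compound and 100% = no ligand background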
Active calls of the source: *; · = no result given; ! = a repeat was not active. Shown is part of a subset that was picked to be rich in hits.

SMILES | CHOP inh | Beta2AR agonist | VLA-4 inh | XBP1 UPR activ | UPR CHOP act | VLA-4 allo CP
COc1cc(C)nc(-n2nc(C)cc2OC)n1 | -1.7 | 3.1 | -8.2 | -4.6 | 0.7 | 0.0
COC(=O)[C@@]1(Cc2ccccc2)[C@H]2C(=O)N(C)C(=O)[C@H]2[C@H]2CN=C(SCC(=O)c3ccccc3)N21 | · | -7.9 | · | 1.2 | 1.0 | ·
COc1ccc(OC)c(S(=O)(=O)N2CCCC(C(=O)NCc3ccccn3)C2)c1 (stereo unspecified) | · | -1.1 | 1.8 | 0.3 | 0.1 | ·
CCCCc1ccc(-n2c(Cc3cccs3)n[nH]c2=S)cc1 | 76.5* | -4.5 | 55.1* | 5.3 | -0.2 | 3.7
CN(C)c1ccc(CNS(=O)(=O)c2ccc3c(c2)C(C)(C)C(=O)N3C)cc1 | · | 1.4 | 52.3* | 1.9 | 1.1 | -0.8
O=C(CSc1nnc(Cc2cc(=O)[nH]c(=O)[nH]2)n1-c1ccccc1)N1CCCCC1 | 16.9 | 0.2 | 4.5 | 1.0 | 0.1 | 3.7
c1ccc(-c2sc3ccccc3c2-c2ccc(OCCN3CCCCC3)cc2)cc1 | · | -0.1 | 17.4 | -1.3 | -0.2 | -7.6
Cc1ccc(C)c(N2CCN(C(=O)CCS(=O)(=O)c3ccc4c(c3)oc(=O)n4C)CC2)c1 | · | -1.9 | 5.0 | -9.2 | 0.7 | ·
C[C@]12CCC(=O)C=C1CC[C@@H]1[C@@H]2[C@@H](O)C[C@@]2(C)[C@H]1CC[C@]2(O)C(=O)COC(=O)CCC(=O)O | 18.6 | 0.3 | 53.4*! | -4.8 | -1.8 | 4.0
Cc1ccc(C23CCC(=O)N2C(C(=O)O)CS3)c(C)c1 (stereo unspecified) | · | -1.0 | -7.5 | 1.8 | -0.6 | ·
COc1ccccc1NS(=O)(=O)c1cc(C(=O)NCC(c2ccc(F)cc2)N2CCOCC2)ccc1C (stereo unspecified) | · | -4.4 | 20.8 | 3.0 | -0.4 | ·
COc1ccc(N(CC(=O)NCc2ccc(C)cc2)S(=O)(=O)c2c(C)[nH]c(=O)[nH]c2=O)cc1 | · | 2.1 | -20.1 | -4.8 | 0.0 | ·
CCOc1ccc(N(Cc2ccc(OC)c(OC)c2)C(=O)c2ccco2)cc1 | -0.9 | 1.1 | 67.8* | 4.7 | -1.1 | 8.2
CCOC(=O)N1CCN(C(=O)COC(=O)C2CCN(S(=O)(=O)c3c(C)c(C)cc(C)c3C)CC2)CC1 | · | 2.4 | 1.2 | -2.0 | -0.1 | ·
CCNC(=O)COC(=O)c1cc(S(=O)(=O)N2CCCc3ccccc32)ccc1Cl | 4.9 | 22.3 | 6.7 | 0.2 | -0.1 | -2.8
CC(C)NC(=O)/C(C#N)=C/c1ccc(N(C)C)o1 | 1.2 | -14.9 | -6.6 | -2.8 | 2.8 | ·
CCN1CCN(CC(O)COc2ccc(C)c(C)c2)CC1 (stereo unspecified) | 3.3 | 7.5 | 92.2* | -4.0 | -2.5 | -4.2
C/C(=N\NC(=O)c1ccc(CSc2nc(C)cc(C)n2)cc1)c1ccco1 | -3.1 | 9.9 | 9.4 | 1.3 | -0.9 | ·
CCCn1c(SCC(=O)NC)nc2sc3c(c2c1=O)CCC3 | · | -1.1 | 57.2* | 5.6 | -1.3 | 5.4
CC(=O)c1cccc(NC2c3ccccc3C(=O)N2Cc2ccco2)c1 (stereo unspecified) | 3.2 | -6.4 | 6.9 | -0.7 | -2.1 | ·
COc1ccc(-c2cc(C3CCN(c4ccc(C(C)=O)cc4[N+](=O)[O-])CC3)[nH]n2)cc1 | 86.5* | 5.4 | 59.2* | 2.8 | 4.8 | 15.6
Cc1ccc(N=C(NOCc2ccc(Cl)cc2Cl)c2nonc2N)c(C)c1 | 63.6 | 0.8 | 1.3 | -1.0 | -0.9 | ·
COc1ccc(-n2c(Cc3cc(=O)[nH]c(=O)[nH]3)nnc2SCC(=O)Nc2ccccc2)cc1 | 53.8 | 1.9 | -28.4 | -2.0 | -0.5 | ·
Cc1cc(C(=O)O)cc(S(=O)(=O)NNC(=O)c2cccs2)c1C | · | -2.5 | 7.6 | 0.9 | 2.3 | ·
COCCn1cnnc1SCC(=O)Nc1sccc1C(N)=O | 13.6 | 1.1 | -1.7 | 1.1 | -0.2 | ·
SMILES | CHOP inh | Beta2AR agonist | VLA-4 inh | XBP1 UPR activ | UPR CHOP act | VLA-4 allo CP
O=C(O)c1ccc(C2NCC(c3ccccc3Cl)c3c2[nH]c2ccccc32)cc1 (stereo unspecified) | 5.4 | -1.4 | 0.5 | 2.1 | -2.6 | ·
COc1cc(OC)cc(C(=O)Nc2ccc(Nc3ccccc3)cc2)c1 | · | 10.4 | 15.8 | -3.8 | 3.6 | ·
O=C(CCN1CCN(CCO)CC1)Nc1ccc(OCc2ccccc2)cc1 | 2.2 | 10.7 | -6.8 | 1.0 | -1.8 | ·
COc1ccc([N+](=O)[O-])cc1NC(=S)NC(C)=O | 13.2 | -12.5 | 0.6 | -3.8 | -0.1 | ·
COc1ccc(S(=O)(=O)N2CCCC(C(=O)NCCN3CCOCC3)C2)cc1C (stereo unspecified) | · | -0.9 | -0.8 | 1.7 | 0.5 | ·
COc1ccc(C)cc1S(=O)(=O)N(C)CC(=O)N1CCCC1 | · | -4.8 | -2.3 | -5.3 | -0.4 | ·
CC(C)COP(=O)(OCC(C)C)C(Nc1ccccc1)c1ccccc1 (stereo unspecified) | -1.3 | 6.0 | 20.8 | -1.4 | 0.5 | ·
CC1CCN(C(=O)CSc2nnc(Cc3cc(=O)[nH]c(=O)[nH]3)n2-c2ccc(Cl)cc2)CC1 | 6.7 | -1.6 | -59.4 | -3.0 | 0.7 | 10.9
CCOc1cccc(C2CC(=O)Nc3cc(OC)c(OC)cc32)c1 (stereo unspecified) | · | 0.9 | 51.0* | -3.7 | 3.4 | 8.4
c1ccc(C(Cc2nc(-c3cccnc3)no2)c2ccccc2)cc1 | -6.6 | 6.0 | 92.4* | 6.9 | -1.8 | -3.9
CN(C)c1cccc(C(=O)OCC(=O)N(C)c2ccccc2)c1 | · | -12.1 | -7.6 | -0.5 | 0.9 | 0.0
Cc1ccc(-c2nc(NC(=O)c3ccc(S(=O)(=O)N(CCC#N)CCC#N)cc3)sc2-c2ccccc2)cc1 | 5.3 | 2.8 | 0.0 | -1.0 | 1.5 | ·
O=C(O)CCC(=O)OCCN(Cc1ccc(Oc2ccc([N+](=O)[O-])cc2)cc1)C(=O)C(Cl)Cl | · | 2.9 | · | · | · | ·
CCCCn1c(SCc2cccc([N+](=O)[O-])c2)nc2ccsc2c1=O | 58.2 | -7.3 | 36.3 | -0.3 | 2.5 | ·
Cc1ccc(N2C(=O)c3ccccc3C2C(=O)c2ccc(C)c(C)c2O)cc1 (stereo unspecified) | -5.2 | 5.6 | 19.7 | 0.4 | 2.5 | ·
COc1ccccc1NS(=O)(=O)c1cc(NC(=O)Cc2n[nH]c(=O)c3ccccc23)ccc1Cl | · | 7.6 | -1.6 | -1.3 | -0.3 | ·
CCCCn1c(N)c(N(CCC(C)C)C(=O)C2=NN(c3cc(C)ccc3C)C(=O)CC2)c(=O)[nH]c1=O | · | -2.8 | -2.8 | -0.8 | 1.3 | ·
Cc1occc1-c1nnc(SCC(=O)c2ccc(F)cc2)n1Cc1ccco1 | 41.8 | -6.9 | 6.3 | -0.2 | 0.7 | ·
COc1cc2c3c(c1)c(C1=NC(=S)NC1=O)c(O)n3C(C)(C)C=C2C | 38.5 | -2.6 | -29.9 | -0.2 | 0.1 | ·

Source: PubChem BioAssay
